Assays:
[1] = Plasma clearance in rat; format: ADME, organism-based
How it was run: (§1)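 Male Sprague–Dawley rats, n=3 per study, in an iv/po crossover design. Dosed in aqueous solution with 1% DMSO and up to 20% hydroxypropyl-beta-cyclodextrin, 4 and 8 µmol/kg for iv and po. Lateral tail vein blood sampling. Plasma drug measured by LC/MS/MS, lower limit of quantification >10ng/mL.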

[2] = target: T1, C-X-C chemokine receptor type 1 (Homo sapiens, UniProt P25024); experiment: Concentration required to inhibit [125I]-IL-8 binding towards C-X-C chemokine receptor type 1 of human expressed in CHO cells; format: cell-based
T1 sequence (P25024 whole entry): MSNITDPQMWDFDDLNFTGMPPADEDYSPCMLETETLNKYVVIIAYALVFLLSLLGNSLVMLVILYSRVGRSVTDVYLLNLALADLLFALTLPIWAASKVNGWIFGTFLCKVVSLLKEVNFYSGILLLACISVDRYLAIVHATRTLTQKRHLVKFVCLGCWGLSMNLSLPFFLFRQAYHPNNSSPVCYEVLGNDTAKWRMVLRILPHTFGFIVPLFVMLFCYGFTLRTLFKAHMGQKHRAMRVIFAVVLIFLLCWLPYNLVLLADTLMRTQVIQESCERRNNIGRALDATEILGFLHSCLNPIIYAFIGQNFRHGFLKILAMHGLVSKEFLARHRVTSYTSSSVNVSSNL
How it was run: (§2)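 SPA binding on membranes from CHO cell lines expressing CXCR1 or CXCR2. Competition against radiolabeled human recombinant [125I]-IL-8 at 0.23nM. Values are the mean of three individual experiments.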

[3] = target: T2, C-X-C chemokine receptor type 2 (Homo sapiens, UniProt P25025); experiment: Concentration required to inhibit [125I]IL-8 binding towards C-X-C chemokine receptor type 2 of human expressed in CHO cells; format: cell-based; how it was run: as §2
T2 sequence (P25025 whole entry): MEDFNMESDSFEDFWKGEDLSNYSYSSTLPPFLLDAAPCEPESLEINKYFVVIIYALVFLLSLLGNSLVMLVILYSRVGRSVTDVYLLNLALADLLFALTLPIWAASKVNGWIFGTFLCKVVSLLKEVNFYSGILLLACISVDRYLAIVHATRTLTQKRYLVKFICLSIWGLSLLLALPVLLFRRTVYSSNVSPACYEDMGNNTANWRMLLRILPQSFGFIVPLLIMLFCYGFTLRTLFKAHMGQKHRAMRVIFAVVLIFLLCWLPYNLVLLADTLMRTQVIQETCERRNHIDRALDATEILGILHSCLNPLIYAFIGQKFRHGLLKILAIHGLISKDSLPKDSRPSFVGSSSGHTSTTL

[4] = pKa value was determined; format: physicochemical
How it was run: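 pKa calculated in silico, not measured experimentally.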

[5] = Oral bioavailability in rat; format: ADME, organism-based; details: in vivo; how it was run: as §1
[6] = In vitro intrinsic clearance of urea in rat liver microsomes in absence of UDPGA; format: ADME, Microsome
How it was run: (§3)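 Rat or human liver microsomes at 0.5mg microsomal protein/mL, run with or without UDPGA. Final compound 0.5–1 µM. Substrate loss followed by LC/MS/MS over a 30-min incubation. CLint taken from the slope of substrate disappearance versus time.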

[7] = In vitro intrinsic clearance of urea in rat liver microsomes in presence of UDPGA; format: ADME, Microsome; how it was run: as §3
[8] = In vitro intrinsic clearance of urea in human liver microsomes in absence of UDPGA; format: ADME, Microsome; how it was run: as §3
[9] = In vitro intrinsic clearance of urea in human liver microsomes in presence of UDPGA; format: ADME, Microsome; how it was run: as §3

SMILES | clearance [1] [mL/min/kg] | IC50 [2] [nM] | IC50 [3] [nM] | pKa [4] | bioavailability [5] [%] | CL [6] [ml min-1 g-1 liver] | CL [7] [ml min-1 g-1 liver] | CL [8] [ml min-1 g-1 liver] | CL [9] [ml min-1 g-1 liver]
NC(=O)c1c(Cl)ccc(NC(=O)Nc2ccccc2Br)c1O | 105 | 6040 | 10 | 7.11 | 3.6 | 1.5 | 5.3 | 0.74 | 1.5
O=C(Nc1ccccc1Br)Nc1ccc(Cl)c(Cl)c1O | 73.6 | 13400 | 63 | 7.24 | 13 | – | – | – | –
NS(=O)(=O)c1c(Cl)ccc(NC(=O)Nc2ccccc2Br)c1O | 16.1 | 1370 | 7 | 6.12 | 86 | 1.5 | 5.3 | 0.74 | 1.5

Next, values leading:

clearance [1] [mL/min/kg] | IC50 [2] [nM] | IC50 [3] [nM] | pKa [4] | bioavailability [5] [%] | CL [6] [ml min-1 g-1 liver] | CL [7] [ml min-1 g-1 liver] | CL [8] [ml min-1 g-1 liver] | CL [9] [ml min-1 g-1 liver] | SMILES
23.4 | 4320 | 12 | 6.19 | 100 | – | – | – | – | CN(C)S(=O)(=O)c1c(Cl)ccc(NC(=O)Nc2ccccc2Br)c1O
323 | – | 906 | 8.24 | 6.6 | – | – | – | – | O=C(Nc1ccc(Cl)cc1O)Nc1ccccc1Br
104 | 30000 | 114 | 6.85 | 67 | – | – | – | – | Cl.NCc1c(Cl)ccc(NC(=O)Nc2ccccc2Br)c1O
